This is an account of results in article PMC9486669 (Veterinary and Animal Science, 2022).

For series [1] the following is noted: ref Miró et al., 2020b; cited from earlier work.
The test system of another series is ruminal incubations. Particulars: ref Miró et al., 2020b; cited from earlier work.
Series [2] relates to gram-positive and negative bacteria. Particulars: ref Nagoor Meeran et al., 2017; cited from earlier work.
For series [3], the system named is FMO. The note with it: sheep liver microsomes, ref Miró et al. 2020b, 2020c; cited from earlier work. For orientation: Microsomes from liver hold many membrane-bound enzymes, among them those of drug oxidation.
Another series has as its system sheep liver microsomes. The note with it: ref Miró et al. 2020b, 2020c; cited from earlier work.
In a further series the target is T1, CYP1A1 (Ovis aries, UniProt P56591).
T1 sequence (P56591 1-519): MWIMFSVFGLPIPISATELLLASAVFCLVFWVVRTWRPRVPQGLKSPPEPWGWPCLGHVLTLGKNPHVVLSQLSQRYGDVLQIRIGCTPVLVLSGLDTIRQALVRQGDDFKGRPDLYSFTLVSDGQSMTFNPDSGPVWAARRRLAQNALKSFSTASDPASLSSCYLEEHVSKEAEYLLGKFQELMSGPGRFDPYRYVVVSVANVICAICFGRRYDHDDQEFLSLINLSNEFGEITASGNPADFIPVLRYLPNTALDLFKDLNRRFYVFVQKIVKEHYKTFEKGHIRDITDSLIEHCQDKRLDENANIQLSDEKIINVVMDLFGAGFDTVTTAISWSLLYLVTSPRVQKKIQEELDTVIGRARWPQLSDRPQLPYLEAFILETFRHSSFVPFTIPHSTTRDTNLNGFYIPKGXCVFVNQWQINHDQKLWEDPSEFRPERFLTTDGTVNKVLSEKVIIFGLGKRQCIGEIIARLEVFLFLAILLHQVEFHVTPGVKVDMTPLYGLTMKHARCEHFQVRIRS
The note with it: sheep liver microsomes, ref Miró et al. 2020b, 2020c; cited from earlier work.

Series [4] concerns Ancylostoma ceylanicum and Trichuris muris. The note with it: encapsulated monoterpene, in vitro; ref Mirza et al., 2020; cited from earlier work.
Series [5] is classed as in vivo, Corriedale lambs. Particulars: lambs.
For series [6], the system named is Haemonchus contortus. As to the kind of experiment: Fecal egg count reduction in lambs infected with resistant H. contortus. The series is classed as in vivo. The gist of the method: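 Corriedale lambs artificially infected with a resistant H. contortus isolate received yeast-encapsulated test compound, 100 mg/kg orally, as four doses every 24 h. Faeces were sampled on days −1, 7 and 14, and epg was counted by modified McMaster (sensitivity 10 epg). FECR was calculated per McKenna from arithmetic mean epg: day −1 (T1) versus days 7 and 14 (T2).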

For another series, the system named is Caenorhabditis elegans. The note with it: read-out: LC50 (mortality); in vitro; ref Abdel-Rahman et al., 2013; cited from earlier work.
Series [7] concerns FMO. Briefly: FMO-dependent metabolism: BZ N-oxidase activity in sheep liver microsomes. It counts as in vitro ADME.
Series [8] concerns Teladorsagia circumcincta. Particulars: in vitro; ref Helal et al., 2020; cited from earlier work.
For series [9] the following is noted: rats, cited from earlier work.
The next series deals with Trichostrongylus axei. Particulars: in vitro; ref Helal et al., 2020; cited from earlier work.
Series [10] relates to Haemonchus contortus. Particulars: in vitro; ref Helal et al., 2020; cited from earlier work.
Series [11] can be described thus: GNL plasma levels after yeast-encapsulated GNL in the FEC trial. It counts as in vivo, Corriedale lambs. Particulars: lambs; yeast-encapsulated GNL 100 mg/kg oral, four doses every 24 h.
The subject of another series is Rhipicephalus microplus. The note with it: encapsulated in Saccharomyces cerevisiae; ref da Silva Lima et al., 2017; cited from earlier work.

In brackets after ≈: the same amount, converted by molar mass. Several values for one entry are separate records, joined by “and”; a condition that tells them apart may be missing. Identical values can stand only once. Entries after “also recorded” stand apart in the source; their conditions may differ.

As for `Cc1ccc(C(C)C)c(O)c1` [TML, thymol], in [1], the “effect on systemic exposure of ABZ metabolites” value is “did not improve”. In addition, the “effect on formation of ABZ from ABZSO” value with ruminal incubations is reported as “completely abolish”. For the same molecule, in series [2], the MIC (as a rule, the least concentration at which growth counts as inhibited) is listed as 150 µg/mL (≈ 999 µM). In the series on FMO [3], the “effect on FMO-dependent metabolism” value was “inhibited”. Besides, the “effect on S-oxygenation of ABZ” value in the series with sheep liver microsomes is on record as “delayed”. For the same molecule, the “effect on CYP1A1-dependent metabolism” value on CYP1A1 is “inhibited”.

Turning to `CC(C)=CCC/C(C)=C/CO` [GNL, 3,7-dimethylocta-trans-2,6-dien-1-ol], the classification of action result in series [4] is recorded as “fast acting at a moderately high dose”. Further, in series [5] (1 h after second oral dose of GNL 100 mg/kg), the “mean GNL plasma concentration expressed” value came out at 0.02 mM. Besides, the “mean GNL plasma concentration” value in series [5] (1 h after second oral dose of GNL 100 mg/kg (emulsion)) is 3.04 ± 1.33 µg/mL and 3.04 µg/mL. Besides, in the series with Haemonchus contortus [6] (7 and 14 days after first dose, four doses of GNL), the “effect on fecal egg counts” value is reported as “did not significantly decrease”. Also, the “FECR (fecal egg count reduction), in vivo efficacy” value in the series on Haemonchus contortus [6] (day 14, lambs, GNL 100 mg/kg oral x 4, 95% LCL-UCL 0-82.3) worked out at 40.5%. For the same molecule, the LC50 – broadly, the concentration lethal to half of the exposed cells or organisms – in the series with Caenorhabditis elegans was 14 µg/mL (≈ 90.8 µM). Besides, the “BZ N-oxidase activity, lower compared to absence of GNL” value in the series with FMO [7] (0.2 mM GNL) worked out at 65.5 ± 13.6%. Also, the “BZ N-oxidase activity (FMO pathway), lower compared to absence of GNL” value with FMO [7] (2 mM GNL) is 84.5 ± 4.84% and 84.5%. Also, the “reduction of larval motility” value is given as 94% in [8], 90% in the series with Trichostrongylus axei and 82% in the series with Haemonchus contortus [10]. Also, the elimination half-life entry in series [9] (intravenous infusion of 12.5 mg, ref Pavan et al. (2018)) is reported as “about 12 min”. Also, the “time at which Cmax in the bloodstream was achieved” value in series [9] (oral administration, ref Pavan et al., 2018) was 30 min. Further, in series [11], the “time of GNL detection in plasma” value is “detected in plasma only at 1 h post-treatment; also recorded: detected in plasma only at 1 h post-administration”.

In the case of `Cc1ccc(C(C)C)cc1O` [carvacrol], the “decrease of LC50 after encapsulation compared to non-encapsulated” value in the series with Rhipicephalus microplus is listed as 2.5 fold.
